Among the data in ChEMBL document CHEMBL5532717, “Facile Halogenation of Antimicrobial Peptides As Demonstrated by Producing Bromotryptophan-Labeled Nisin Variants with Enhanced Antimicrobial Activity” (2024) are Activity and MIC values, retold here.

Values after ≈ are worked out from the molar mass of the structure shown. Active and inactive are the calls of the source. Some results are limits rather than exact numbers.

In test [1] the test system is Bacillus cereus. Kind of test: Bactericidal activity against Bacillus cereus CH-85 incubated overnight in presence of lipid II by spot-on-lawn assay. It is filed as functional, organism-based. Summed up: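 B. cereus CH-85 lawn: 0.1% (v/v) overnight-culture inoculum mixed into 1.5% (w/v) LB agar at 45 °C and poured. 5 μL of peptide spotted and dried. Purified lipid II (2 μL) then spotted at the edge of the inhibition halo. Plate incubated overnight at 37 °C and read for lipid II binding.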

The next test relates to Lactococcus lactis. Nature of the test: Antibacterial activity against Lactococcus lactis MG1363 assessed as reduction in bacterial growth by broth microdilution method. It is filed as functional. The gist of the method:
(§1)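 Broth microdilution MIC: inoculum adjusted to approximately 5 × 10^5 CFU/mL. Plates incubated overnight at 37 °C, or at 30 °C for L. lactis. MIC taken as the lowest concentration with no visible growth.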

The subject of test [2] is Staphylococcus aureus. Nature of the test: Antibacterial activity against methicillin-resistant Staphylococcus aureus LMG15975 assessed as reduction in bacterial growth by broth microdilution method. It is filed as functional. Summed up: (§2)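 Broth microdilution per standard guidelines; inoculum about 5 × 10^5 CFU/mL. Incubated overnight at 37 °C. MIC taken as lowest concentration with no visible growth.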
For orientation: Dilution methods test growth across graded concentrations, often in twofold steps.

For test [3], the system named is Staphylococcus aureus. Kind of test: Antibacterial activity against Staphylococcus aureus LMG10147 assessed as reduction in bacterial growth by broth microdilution method. It is filed as functional. The gist of the method: as §1
In the next test the test system is Enterococcus faecalis. Kind of test: Antibacterial activity against vancomycin-reistant Enterococcus faecalis LMG16216 assessed as reduction in bacterial growth by broth microdilution method. The class given is functional. Summed up:
as §1

Test [4] deals with Bacillus cereus. Nature of the test: Antibacterial activity against Bacillus cereus CH-85 assessed as reduction in bacterial growth by broth microdilution method. The class given is functional. Summed up: as §1
A further test deals with Enterococcus faecium. Kind of test: Antibacterial activity against vancomycin-resistant Enterococcus faecium LMG16003 assessed as reduction in bacterial growth by broth microdilution method. The class given is functional. Summed up: as §2
For test [5], the system named is Bacillus cereus. Kind of test: Bactericidal activity against Bacillus cereus CH-85 at 15 microg/ml measured for 3 hrs by time-kill assay. It is filed as functional, organism-based. Conditions: dose 15.0 µg/ml. The gist of the method:
(§3)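 B. cereus CH-85 overnight culture diluted 50-fold in LB and grown at 37 °C with aeration to OD600 0.5, then adjusted to 5 × 10^5 cells/mL. Cells exposed to peptide at several concentrations in tubes at 37 °C, 180 rpm; untreated cells as negative control. Aliquots taken at time points, 10-fold serially diluted and plated on LB agar, incubated overnight at 37 °C, CFU/mL counted; triplicate.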

Test [6] has as its system Bacillus cereus. Nature of the test: Bactericidal activity against Bacillus cereus CH-85 assessed as bacterial cell killing at 15 microg/ml measured for 3 hrs by time-kill assay. The class given is functional. Conditions: dose 15.0 µg/ml. The gist of the method:
as §3

For the compound `CCCCCCCCCC(=O)N[C@@H](Cc1c[nH]c2ccccc12)C(=O)N[C@H](CC(N)=O)C(=O)N[C@@H](CC(=O)O)C(=O)N[C@@H]1C(=O)NCC(=O)N[C@@H](CCCN)C(=O)N[C@@H](CC(=O)O)C(=O)N[C@H](C)C(=O)N[C@@H](CC(=O)O)C(=O)NCC(=O)N[C@H](CO)C(=O)N[C@@H]([C@H](C)CC(=O)O)C(=O)N[C@@H](CC(=O)c2ccccc2N)C(=O)O[C@@H]1C`, the result in the test with Bacillus cereus [1] was Active.

For the compound `N[C@@H](Cc1c[nH]c2ccc(O)cc12)C(=O)O` [OXITRIPTAN], the MIC (as a rule, the smallest concentration in the dilution series that meets the test's criterion for growth inhibition) in the test with Lactococcus lactis is 0.08 µg/mL (≈ 0.363 µM); in the test on Staphylococcus aureus [2], more than 12.5 µg/mL; with Staphylococcus aureus [3], 12.5 µg/mL (≈ 56.8 µM); in the test with Enterococcus faecalis it was 12.5 µg/mL (≈ 56.8 µM); in the test with Bacillus cereus [4], 6.25 µg/mL (≈ 28.4 µM); in the test on Enterococcus faecium it was 6.25 µg/mL (≈ 28.4 µM).

Take `N[C@@H](Cc1c[nH]c2ccccc12)C(=O)O` [TRYPTOPHAN]: the MIC in the test on Lactococcus lactis came out at 0.04 µg/mL (≈ 0.196 µM); in the test with Staphylococcus aureus [2], 6.25 µg/mL (≈ 30.6 µM); with Staphylococcus aureus [3], 6.25 µg/mL (≈ 30.6 µM); in the test with Enterococcus faecalis, 12.5 µg/mL (≈ 61.2 µM); with Bacillus cereus [4], 6.25 µg/mL (≈ 30.6 µM); in the test on Enterococcus faecium, 3.13 µg/mL (≈ 15.3 µM).

As to `N[C@@H](Cc1c[nH]c2ccc(Br)cc12)C(=O)O`, the MIC came out at 0.04 µg/mL (≈ 0.141 µM) with Lactococcus lactis; 3.13 µg/mL (≈ 11.1 µM) in the test with Staphylococcus aureus [2]; 6.25 µg/mL (≈ 22.1 µM) in the test on Staphylococcus aureus [3]; 12.5 µg/mL (≈ 44.2 µM) in the test with Enterococcus faecalis; 3.13 µg/mL (≈ 11.1 µM) with Bacillus cereus [4]; 3.13 µg/mL (≈ 11.1 µM) in the test on Enterococcus faecium. The outcome in the test on Bacillus cereus [1] was inactive. The outcome with Bacillus cereus [5] and in the test on Bacillus cereus [6] was Active.

As for `N[C@@H](Cc1c[nH]c2cc(Br)ccc12)C(=O)O`, the MIC with Lactococcus lactis is 0.08 µg/mL (≈ 0.283 µM); in the test on Staphylococcus aureus [2] it was 6.25 µg/mL (≈ 22.1 µM); in the test on Staphylococcus aureus [3] it was 12.5 µg/mL (≈ 44.2 µM); in the test with Enterococcus faecalis, 25 µg/mL (≈ 88.3 µM); in the test on Bacillus cereus [4] it was 6.25 µg/mL (≈ 22.1 µM); with Enterococcus faecium, 3.13 µg/mL (≈ 11.1 µM).
